From ChEMBL document CHEMBL1125590, “Purine and 1-deazapurine ribonucleosides and deoxyribonucleosides: synthesis and biological activity” (J Med Chem, 1991)

Key:
P388 = assay: Compound was tested for its antitumor activity to inhibit 50% of tumor cell growth in mouse leukemia P388 cell lines.; type: functional; details: read-out: ID50 (the source's name)
Procedure, shortened: (§1)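 L1210 and P388 murine leukemia cells were kept in RPMI 1640 with 10% fetal calf serum, penicillin and streptomycin, plus 1 mM β-mercaptoethanol added at 1% (L1210) or 2% (P388). Stocks were 1 mg/mL in 5% DMSO, diluted in water (0.5% DMSO at the top dose). Cells were plated at 3×10^4/mL and treated immediately for 72 h, then Coulter-counted as % of control; IC50 was taken from concentration–response curves.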

L1210 = assay: Compound was tested for its antitumor activity to inhibit 50% of tumor cell growth in mouse leukemia L1210 cell lines.; type: functional; details: read-out: ID50 (the source's name); procedure, shortened: as §1
Adenosine deaminase [1] = biological target: T1, Adenosine deaminase (Bos taurus, UniProt P56658); assay: Compound was tested for the inhibition of Adenosine deaminase from calf intestine.
T1 sequence (P56658 whole entry): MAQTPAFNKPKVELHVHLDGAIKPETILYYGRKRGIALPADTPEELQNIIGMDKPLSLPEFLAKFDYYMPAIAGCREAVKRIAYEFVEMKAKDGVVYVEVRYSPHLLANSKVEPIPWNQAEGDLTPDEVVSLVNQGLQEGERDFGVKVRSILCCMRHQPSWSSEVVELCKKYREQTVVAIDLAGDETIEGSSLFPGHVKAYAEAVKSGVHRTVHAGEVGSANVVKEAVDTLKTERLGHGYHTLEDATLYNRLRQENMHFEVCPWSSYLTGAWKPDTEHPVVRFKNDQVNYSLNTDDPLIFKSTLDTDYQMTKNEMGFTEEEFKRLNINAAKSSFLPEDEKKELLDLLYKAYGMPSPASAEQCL

Adenosine deaminase [2] = biological target: T1, Adenosine deaminase; assay: Compound was tested for the inhibition of Adenosine deaminase from calf intestine; NA indicates not active

Compound	IC50 (P388) [µM]	IC50 (L1210) [µM]	Ki (Adenosine deaminase [1]) [µM]	Ki (Adenosine deaminase [2])
OC[C@H]1O[C@@H](n2cnc3c(NO)ccnc32)[C@H](O)[C@@H]1O	4.9	5.3	1.2	
OC[C@H]1O[C@@H](n2cnc3/c(=N\O)[nH]cnc32)[C@H](O)[C@@H]1O	1.6	3.1		
OC[C@H]1O[C@@H](n2cnc3c(NO)ccnc32)C[C@@H]1O	67.6	> 100	0.27	
O=[N+]([O-])c1ccnc2c1ncn2[C@H]1C[C@H](O)[C@@H](CO)O1	20.6	14.9		Not Active
Cc1ccc(C(=O)OC[C@H]2O[C@@H](n3cnc4c(NO)cc(Cl)nc43)C[C@@H]2OC(=O)c2ccc(C)cc2)cc1	4.3	4.8		Not Active
Cc1ccc(C(=O)OC[C@H]2O[C@@H](n3cnc4c(NO)nc(Cl)nc43)C[C@@H]2OC(=O)c2ccc(C)cc2)cc1	10.4	4.9		Not Active
Cc1ccc(C(=O)OC[C@H]2O[C@@H](n3cnc4c(NO)ccnc43)C[C@@H]2OC(=O)c2ccc(C)cc2)cc1	16.9	22.5	5.3	
OC[C@H]1OC(n2cnc3c(NO)nc(Cl)nc32)[C@H](O)[C@@H]1O (stereo partly specified)	75.5	94.4		Not Active
O=[N+]([O-])c1cc(Cl)nc2c1ncn2C1O[C@H](CO)[C@@H](O)[C@H]1O (stereo partly specified)	1.5	0.9		Not Active
OC[C@H]1OC(n2cnc3c(NO)cc(Cl)nc32)[C@H](O)[C@@H]1O (stereo partly specified)	60	91	69	
Nc1ncnc2c1ncn2[C@@H]1O[C@H](CO)[C@@H](O)[C@@H]1O [VIDARABINE]	16.8	21.7		
